Data on five compounds can be found in PMC4353699 (Journal of medicinal chemistry, 2014).

By Papp A→B is commonly meant how fast a substance crosses the layer from the apical side.

The structures appear in SMILES notation.

The test system of one data set is Caco-2 cells. Put plainly: Caco-2 permeability assay. The settings on record: Caco-2, apical to basolateral, 10 μM. For orientation: Caco-2 monolayers are a common model of the intestinal barrier.
The nature of data set [1]: Metabolic stability in human liver microsomes. In kind it is in vitro ADME. The settings on record: without NADPH.
The next data set has as its system MRSA (USA300). Put plainly: Time-kill assay. In kind it is cell-based, Staphylococcus aureus. As to conditions: for bactericidal effect in time-kill assay / time to eliminate MRSA (CFU to zero): 3.0 × MIC.
Data set [2] concerns 18 different strains of MRSA and VRSA. Put plainly: MIC, summary over the strain panel. Type of data set: cell-based, Staphylococcus aureus. The method in brief:
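Panel of 18 clinical isolates of MRSA and VRSA, with MRSA strains supplied by the NARSA repository. It includes linezolid-resistant MRSA NRS119 and multidrug-resistant VRSA, USA100, USA200 and USA500. MIC is the minimum concentration of test compound that inhibits bacterial growth.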

The next data set is described as follows: in vitro. The settings on record: human, Caco-2.

On to `CCCCc1ccc(-c2nc(C)c(/C(C)=N/NC(=N)N)s2)cc1` [1a], for which, in the data set with Caco-2 cells, the “Papp, A to B direction” value is on record as “very limited permeability”. Further, the “metabolism on removing the cofactor NADPH” value in data set [1] is “significantly reduced”. Besides, in the data set on MRSA (USA300), the “bactericidal effect in time-kill assay” value is “bactericidal” and the “time to eliminate MRSA (CFU to zero)” value was “within two hours”. Further, the “concentration inhibiting growth (MIC), range over MRSA strains” value in data set [2] was in the range of 1.4 to 5.5 mg/L.

With `CCCCCc1ccc(-c2nc(C)c(/C(C)=N/NC(=N)N)s2)cc1` [1d], in the data set on MRSA (USA300), the “bactericidal effect in time-kill assay” value is listed as “bactericidal” and the “time to eliminate MRSA (CFU to zero)” value is on record as “within two hours”.

On to `CN[C@H](CC(C)C)C(=O)N[C@H]1C(=O)N[C@@H](CC(N)=O)C(=O)N[C@H]2C(=O)N[C@H]3C(=O)N[C@H](C(=O)N[C@H](C(=O)O)c4cc(O)cc(O)c4-c4cc3ccc4O)[C@H](O)c3ccc(c(Cl)c3)Oc3cc2cc(c3O[C@@H]2O[C@H](CO)[C@@H](O)[C@H](O)[C@H]2O[C@H]2C[C@](C)(N)[C@H](O)[C@H](C)O2)Oc2ccc(cc2Cl)[C@H]1O` [VAN, vancomycin, reference compound], for which, in the data set on MRSA (USA300) (within a 12-hour window), the “reduction of CFU by 3-log10” value is given as “not able to reduce the number of CFU by 3-log10”.

For `C/C(=N\NC(=N)N)c1sc(-c2ccc(C3CCCCC3)cc2)nc1C` [compound 8, 2-{1-[2-(4-Cyclohexylphenyl)-4-methylthiazol-5-yl]ethylidene}hydrazinecarboximidamide], in the data set with MRSA (USA300), the “bactericidal effect in time-kill assay” value is on record as “bactericidal” and the “time to eliminate MRSA (CFU to zero)” value is “six hours”.

`CNC(=C[N+](=O)[O-])NCCSCc1ccc(CN(C)C)o1` [ranitidine] yielded a Papp A→B at 2 h, 10 µM in the data set “in vitro” of 2 nm/s.
